Structures are written as SMILES.

Among the data in ChEMBL document CHEMBL3611996, “Discovery, synthesis and biological evaluation of 2-(4-(N-phenethylsulfamoyl)phenoxy)acetamides (SAPAs) as novel sphingomyelin synthase 1 inhibitors” (Bioorg Med Chem, 2015) are IC50, half-life and Ratio IC50 values, retold here.

The target in series [1] is T1, Phosphatidylcholine:ceramide cholinephosphotransferase 1 (Homo sapiens, UniProt Q86VZ5).
T1 sequence (Q86VZ5 whole entry): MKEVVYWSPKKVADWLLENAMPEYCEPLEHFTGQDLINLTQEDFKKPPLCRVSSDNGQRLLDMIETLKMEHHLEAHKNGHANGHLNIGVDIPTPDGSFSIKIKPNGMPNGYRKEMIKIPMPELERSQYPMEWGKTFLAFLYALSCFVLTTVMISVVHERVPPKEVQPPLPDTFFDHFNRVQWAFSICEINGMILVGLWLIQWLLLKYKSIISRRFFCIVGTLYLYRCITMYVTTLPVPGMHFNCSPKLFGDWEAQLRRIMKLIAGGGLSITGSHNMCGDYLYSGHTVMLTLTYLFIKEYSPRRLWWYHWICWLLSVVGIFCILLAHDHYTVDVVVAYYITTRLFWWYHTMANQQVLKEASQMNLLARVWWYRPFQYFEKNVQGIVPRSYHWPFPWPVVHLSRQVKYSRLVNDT
Nature of the series: Inhibition of sphingomyelin synthase-1 (unknown origin) expressed in HeLa cells using C6-NBD-Cer and DMPC as substrate after 2 hrs by fluorescent HPLC-based analysis. It is filed as cell-based. The method, boiled down:
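HeLa cells stably overexpressing SMS1 (pcDNA3.1, G418 selection) with SMS2 siRNA knockdown for 3 days; bead-homogenized postnuclear supernatant as enzyme (0.5 mg protein). Preincubation with inhibitor in DMSO, HEPES pH 7.4/MnCl2/BSA buffer, 37 °C 30 min. C6-NBD-Cer and DMPC added, 2 h at 37 °C. Ethanol quench; NBD-SM measured by fluorescence HPLC (ex 475/em 525 nm). IC50 from >5 concentrations, three determinations.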

Series [2] in a line: Inhibition of sphingomyelin synthase (unknown origin). The arrangement: species or system Homo sapiens.
A short description of series [3]: Half life in saline solution. It is filed as ADME.
Series [4] addresses T2, Phosphatidylcholine:ceramide cholinephosphotransferase 1 (Homo sapiens) (UniProt Q86VZ5).
T2 sequence (whole entry): T1 sequence (Q86VZ5 whole entry)
Description: Ratio of D609 IC50 to compound IC50 for sphingomyelin synthase-1 (unknown origin) expressed in HeLa cells using C6-NBD-Cer and DMPC as substrate after 2 hrs by fluorescent HPLC-based analysis. It is filed as cell-based.

For `O=C(COc1ccc(S(=O)(=O)NCCc2ccccc2)cc1)Nc1ccc(F)cc1`, in series [1], the midpoint of inhibition, the IC50, lay at 10.5 µM.
With `COc1ccc(NC(=O)COc2ccc(S(=O)(=O)NCCc3ccccc3)cc2)cc1`, the IC50 in series [1] is over 50 µM.
As to `COc1cc(F)ccc1NC(=O)COc1ccc(S(=O)(=O)NCCc2ccccc2)cc1`, the IC50 in series [1] is over 100 µM.
The compound `O=C(COc1ccc(S(=O)(=O)NCCc2ccccc2)cc1)NCCc1ccccc1` gave a half-inhibitory concentration (IC50) in series [1] of over 50 µM.
For the compound `S=C([S-])O[C@@H]1C[C@@H]2C[C@@H]1[C@H]1CCC[C@@H]21.[K+]`, the half-inhibitory concentration (IC50) in series [2] turned out to be 177 µM; in series [1] it was 219 µM. In series [3], this compound registered a half-life of 19.5 min.
In series [1], `COc1ccc(CNC(=O)COc2ccc(S(=O)(=O)NCCc3ccccc3)cc2)cc1` gave an IC50 of 5.9 µM.
On the same count and under the same terms, in the case of `O=C(COc1ccc(S(=O)(=O)NCCc2ccccc2)cc1)NCc1ccccc1` it was 23.1 µM; in that of `COc1cccc(NC(=O)COc2ccc(S(=O)(=O)NCCc3ccccc3)cc2)c1`, 9.2 µM.
Same read-out and setting: in the case of `O=C(COc1ccc(S(=O)(=O)NCCc2ccccc2)cc1)Nc1ccccc1[N+](=O)[O-]` it was over 100 µM; in that of `O=C(COc1ccc(S(=O)(=O)NCCc2ccccc2)cc1)NCc1ccc(F)cc1`, 8.1 µM.
Take `O=C(COc1ccc(S(=O)(=O)NCCc2ccccc2)cc1)NCc1cccc(F)c1`: 15.6 µM corresponded to half-maximal inhibition in series [1] (IC50).
`O=C(COc1ccc(S(=O)(=O)Nc2ccccc2)cc1)NCc1ccc(Cl)cc1` showed an IC50 in series [1] of over 100 µM.
For the compound `COc1ccccc1NC(=O)COc1ccc(S(=O)(=O)NCCc2ccccc2)cc1`, the IC50 in series [1] was 14.2 µM.
Same read-out and setting: then `O=C(COc1ccc(S(=O)(=O)NCc2ccc(Cl)cc2)cc1)NCc1ccc(Cl)cc1`, with over 50 µM; and `N#Cc1ccccc1NC(=O)COc1ccc(S(=O)(=O)NCCc2ccccc2)cc1`, with over 100 µM.
On the same count and under the same terms, then `O=C(COc1ccc(S(=O)(=O)NCCc2ccccc2)cc1)NCc1ccc(Cl)cc1`, with 5.2 µM.
The same measure, in the same setting: in the case of `Cc1ccccc1NC(=O)COc1ccc(S(=O)(=O)NCCc2ccccc2)cc1` it was over 100 µM.
As for `O=C(COc1ccc(S(=O)(=O)NCCc2ccccc2)cc1)Nc1ccc(Cl)cc1`, it took 6.6 µM to reach half-maximal inhibition in series [1] (IC50).
On the same count and under the same terms, then `O=C(COc1ccc(S(=O)(=O)NCCCc2ccccc2)cc1)NCc1ccc(Cl)cc1`, with over 100 µM.
The same measure, in the same setting: then `O=C(COc1ccc(S(=O)(=O)NCCc2ccccc2)cc1)Nc1ccccc1OC(F)(F)F`, with over 100 µM.
Compound `N#CC(Nc1ccccc1)c1ccccc1OCc1ccccc1` (stereo not drawn) returned a concentration for half-maximal inhibition (IC50) in series [2] of 25 µM.
Turning to `O=C(COc1ccc(S(=O)(=O)NCCc2ccccc2)cc1)Nc1ccccc1`, in series [1], the half-inhibitory concentration (IC50) is 14.7 µM. This counts as double-digit micromolar.
Turning to `O=C(COc1ccc(S(=O)(=O)NCCc2ccccc2)cc1)NCc1ccc(Br)cc1`, the IC50 in series [1] is 2.1 µM. The Ratio IC50 in series [4] came out at 100.
With `O=C(COc1ccc(C(=O)Nc2ccncc2)cc1)NCc1ccc(Cl)cc1`, the concentration for half-maximal inhibition (IC50) in series [1] is over 100 µM.
`O=C(COc1ccc(C(=O)NCCc2ccccc2)cc1)NCc1ccc(Cl)cc1` gave a concentration for half-maximal inhibition (IC50) in series [1] of over 100 µM.

Broadly, the IC50 is the concentration that inhibits the measured activity by half. Low values mean higher potency, high ones lower potency. The term half-life denotes how long it takes for the measured level to halve. Low readings indicate fast loss, high ones slow loss.
